From ChEMBL document CHEMBL1142547, “Synthesis and antiviral activity of novel pyrazole derivatives containing oxime esters group” (Bioorg Med Chem, 2008)
Active and inactive are the calls of the source. The calls are words filed in the database; no cut-off is given here.

Key:
[1] = test system: Tobacco mosaic virus; experiment: Antiviral activity against TMV assessed as viral inactivation effect at 500 mg/L; format: functional
In short: (§1)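 TMV purified by Gooding's method. Protective, inactivating and curative effects tested on tobacco in vivo by Li's method at 500 mg/L. Ningnanmycin served as the reference control. Each experiment used three replicates and was run three times. Data were analysed by one-way ANOVA with LSD mean separation.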

[2] = test system: Tobacco mosaic virus; experiment: Antiviral activity against TMV assessed as viral disease curative effect at 500 mg/L; format: functional; in short: as §1
[3] = test system: Tobacco mosaic virus; experiment: Antiviral activity against TMV assessed as protection effect against viral infection at 500 mg/L; format: functional, organism-based; in short: as §1
[4] = test system: Nicotiana tabacum; experiment: Increase in peroxidase enzyme level in TMV-infected tobacco at 500 ug/mL after 1 day by Polle's method; format: functional, organism-based
In short: (§2)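 Nicotiana tabacum inoculated with TMV was treated at 500 μg/mL, and leaves were sampled at 1, 3, 5 and 7 days. Leaves were homogenized on ice in 5 mM 2-mercaptoethanol–boric acid buffer, pH 8.8, then centrifuged. The supernatant was assayed for PAL (He), POD (Polle) or SOD (Beauchamp). Water and TMV-only treatments were the controls. Means ± SD, n = 3, one-way ANOVA.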

[5] = test system: Nicotiana tabacum; experiment: Increase in PR-1a gene expression in TMV-infected tobacco leaf assessed as gene expression ratio on day 5 by RT-PCR; format: functional
In short: (§3)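 Real-time PCR used gene-specific primers, with β-actin as the reference, and included a 40–95 °C melt curve. Expression ratio was calculated by ΔΔCT against a calibrator over days 1–7 after TMV inoculation. Mean ± SD, n = 4, triplicate sets.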

[6] = test system: Nicotiana tabacum; experiment: Increase in peroxidase enzyme level in TMV-infected tobacco at 500 ug/mL after 7 days by Polle's method; format: functional; in short: as §2
[7] = test system: Nicotiana tabacum; experiment: Increase in superoxide dismutase level in TMV-infected tobacco at 500 ug/mL after 7 days by Beauchamp's method; format: functional; in short: as §2
[8] = test system: Nicotiana tabacum; experiment: […] in phenylalanine ammonia lyase level in TMV-infected tobacco at 500 ug/mL up to 7 days by He's method; format: functional, organism-based; in short: as §2
[9] = test system: Nicotiana tabacum; experiment: Increase in superoxide dismutase level in TMV-infected tobacco at 500 ug/mL after 1 day by Beauchamp's method; format: functional, organism-based; in short: as §2
[10] = test system: Nicotiana tabacum; experiment: Increase in PR-5 gene expression in TMV-infected tobacco leaf assessed as gene expression ratio on day 5 by RT-PCR; format: functional; in short: as §3

SMILES | Activity [1] | Activity [2] | Activity [3] | also measured
CC1=NN(c2cccc(Cl)c2)C(Sc2ccc(F)cc2)C1/C=N/OC(=O)c1ccccc1 (stereo not given) | 55% | 30.2% | 41% | –
C/C=C/C=C/C(=O)O/N=C/C1C(C)=NN(c2ccc(Cl)cc2)C1Sc1ccc(C)cc1 (stereo not given) | 68.9% | 38.9% | 50% | –
CCCCCC(=O)O/N=C/C1C(C)=NN(c2ccc(C)cc2)C1Sc1ccc(F)cc1 (stereo not given) | 61.5% | 30% | 40.9% | –
CCCCCC(=O)O/N=C/C1C(C)=NN(c2ccc(Cl)cc2)C1Sc1ccc(F)cc1 (stereo not given) | 85.6% | 62% | 31% | Activity [4]: Active; Ratio [5]: 26.6; Activity [6]: 40 EU/mg; Activity [7]: 40 EU/mg; Activity [8]: Active; Activity [9]: Active; Activity [10]: inactive
C/C=C/C=C/C(=O)O/N=C/C1C(C)=NN(c2ccc(C)cc2)C1Sc1ccc(F)cc1 (stereo not given) | 80.2% | 46.4% | 26% | –
CCCC(=O)O/N=C/C1C(C)=NN(c2ccccc2)C1Sc1ccc(F)cc1 (stereo not given) | 79.9% | 34% | 25.9% | –
CC1=NN(c2ccc(C)cc2)C(Sc2ccc(F)cc2)C1/C=N/OC(=O)c1ccccc1 (stereo not given) | 69.2% | 50% | 48.4% | –
CCCCCC(=O)O/N=C/C1C(C)=NN(c2ccccc2)C1Sc1ccc(F)cc1 (stereo not given) | 67.8% | 40.2% | 28.9% | –
COc1ccc(SC2C(/C=N/OC(=O)c3ccccc3)C(C)=NN2c2ccc(Cl)cc2)cc1 (stereo not given) | 56.8% | 35% | 27.6% | –
CNCC(=O)N[C@@H](CO)C(=O)N[C@H]1[C@H](O)[C@@H](O)[C@H](n2ccc(N)nc2=O)O[C@@H]1C(N)=O [NINGNANMYCIN] | 97% | 56% | – | Ratio [5]: 13.8; Ratio [10]: 17.9
CC1=NN(c2ccccc2)C(Sc2ccc(F)cc2)C1/C=N/OC(=O)c1ccccc1 (stereo not given) | 55% | 34.9% | 28.8% | –
CC1=NN(c2ccc(Cl)cc2)C(Sc2ccc(F)cc2)C1/C=N/OC(=O)c1ccccc1 (stereo not given) | 63.8% | 47.7% | 35% | –
C/C=C/C=C/C(=O)O/N=C/C1C(C)=NN(c2ccc(Cl)cc2)C1Sc1ccc(F)cc1 (stereo not given) | 82.9% | 60% | 28.3% | –
CC(=O)O/N=C/C1C(C)=NN(c2ccccc2)C1Sc1ccc(F)cc1 (stereo not given) | 81.4% | 40.4% | 36.7% | –
